Experimental data taken from ChEMBL document CHEMBL2331355, “Synthesis, structure activity relationship and mode of action of 3-substitutedphenyl-1-(2,2,8,8-tetramethyl-3,4,9,10-tetrahydro-2H,8H-pyrano[2,3-f]chromen-6-yl)-propenones as novel anticancer agents in human leukaemia HL-60 cells” (Eur J Med Chem, 2013).
The source made the active and inactive calls. No cut-off for these calls is given here.

Tests used:
HL-60 [1] = assay: Induction of mitochondrial membrane potential loss in human HL60 cells at 15 uM after 24 hrs by rhodamine-123 staining method (reference value: 7%); format: functional
Procedure, shortened: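 HL-60 cells (1 × 10⁶/2 ml/well) treated 24 h at 15 or 20 µM, then incubated with rhodamine-123 (200 nM) for 40 min. Loss of dye uptake measured by flow cytometry. Camptothecin (4 µM, 6 h) as positive control. Representative of three experiments.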

HL-60 [2] = assay: Cell cycle arrest in human HL60 cells assessed as G2/M phase cells at 20 uM after 24 hrs by PI staining-based flow cytometric analysis (reference value: 3%); format: functional
MIA PaCa-2 [3] = assay: Growth inhibition of human MIAPaCa2 cells at 50 uM after 48 hrs by MTT assay; format: functional; settings: MIA PaCa-2, 48 h, read-out: GI
Procedure, shortened: (§1)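 Single-concentration MTT screen at 50 µM over 48 h in 96-well plates. Compounds giving >50% inhibition were rescreened at 30 µM. OD read at 570 nm, reference 620 nm. Result expressed as % growth inhibition versus untreated control. Mitomycin C, adriamycin or 5-fluorouracil used as positive controls. Mean ± SD of three independent experiments.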

HL-60 [4] = assay: Cell cycle arrest in human HL60 cells assessed as G2/M phase cells at 10 uM after 24 hrs by PI staining-based flow cytometric analysis (reference value: 3%); format: functional
MCF7 [5] = assay: Growth inhibition of human MCF7 cells at 30 uM after 48 hrs by MTT assay; format: functional, cell-based; procedure, shortened: as §1
HL-60 [6] = assay: Induction of apoptosis in human HL60 cells assessed as DNA fragmentation at 20 uM after 24 hrs by SDS-PAGE analysis; format: functional, cell-based; settings: in the assay text read “agarose gel electrophoresis” for “SDS-PAGE analysis”
Procedure, shortened: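 HL-60 cells (2 × 10⁶/3 ml/well) treated at 20 µM for 24 h. Lysed, then digested with RNase (400 µg/ml, 37 °C, 90 min) and proteinase K (200 µg/ml, 50 °C, 1 h). DNA extracted with phenol/chloroform/isoamyl alcohol and alcohol-precipitated. Run on 1.8% agarose gel at 70 V for 1 h, stained with ethidium bromide, and scored for laddering.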

Caco-2 [7] = assay: Growth inhibition of human Caco2 cells at 30 uM after 48 hrs by MTT assay; format: functional, cell-based; procedure, shortened: as §1
MDA-MB-435 [8] = assay: Growth inhibition of human MDA-MB-435 cells at 50 uM after 48 hrs by MTT assay; format: functional; settings: MDA-MB-435, 48 h, read-out: GI; procedure, shortened: as §1
PC-3 [9] = assay: Growth inhibition of human PC3 cells at 50 uM after 48 hrs by MTT assay; format: functional; settings: PC-3, 48 h, read-out: GI; procedure, shortened: as §1
HL-60 [10] = assay: Cell cycle arrest in human HL60 cells assessed as S phase cells at 15 uM after 24 hrs by PI staining-based flow cytometric analysis (reference value: 49%); format: functional
HL-60 [11] = assay: Induction of apoptosis in human HL60 cells at 20 uM after 24 hrs by PI-staining based flow cytometric analysis (reference value: 0.7 %); format: functional
HL-60 [12] = assay: Cell cycle arrest in human HL60 cells assessed as S phase cells at 20 uM after 24 hrs by PI staining-based flow cytometric analysis (reference value: 49%); format: functional
HL-60 [13] = assay: Cell cycle arrest in human HL60 cells assessed as G2/M phase cells at 15 uM after 24 hrs by PI staining-based flow cytometric analysis (reference value: 3%); format: functional
HL-60 [14] = assay: Cytotoxicity against human HL60 cells after 24 hrs by MTT assay; format: functional, cell-based; settings: HL-60, 24 h
Procedure, shortened: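 HL-60 cells exposed 24 h to a range of concentrations, then MTT reduction measured. Untreated control OD taken as 100% viability; IC50 derived from the curve. Mean ± SD, n = 8 wells, three independent experiments.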

HL-60 [15] = assay: Induction of apoptosis in human HL60 cells at 10 uM after 24 hrs by PI-staining based flow cytometric analysis (reference value: 0.7 %); format: functional
ASPC1 [16] = assay: Growth inhibition of human AsPC1 cells at 50 uM after 48 hrs by MTT assay; format: functional; settings: ASPC1, 48 h, read-out: GI; procedure, shortened: as §1
HL-60 [17] = assay: Cell cycle arrest in human HL60 cells assessed as decrease in S phase cells after 24 hrs by PI staining-based flow cytometric analysis; format: functional
HL-60 [18] = assay: Growth inhibition of human HL60 cells at 30 uM after 48 hrs by MTT assay; format: functional, cell-based; procedure, shortened: as §1
HL-60 [19] = assay: Cytotoxicity against human HL60 cells after 48 hrs by MTT assay; format: functional, cell-based; settings: HL-60, 48 h
Procedure, shortened: (§2)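 MTT assay in 96-well plates, 48 h exposure across 1–100 µM. OD read at 570 nm against a 620 nm reference. Untreated control OD taken as 100% viability. IC50 derived from the concentration–response curves. Mean ± SD, n = 8 wells, from three independent experiments.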

MIA PaCa-2 [20] = assay: Growth inhibition of human MIAPaCa2 cells at 30 uM after 48 hrs by MTT assay; format: functional, cell-based; procedure, shortened: as §1
HL-60 [21] = assay: Induction of apoptosis in human HL60 cells assessed as nuclear condensation after 24 hrs by Hoechst 33258 staining; format: functional, cell-based
Procedure, shortened: (§3)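 HL-60 cells (1 × 10⁶/2 ml) treated 24 h at 15 and 20 µM, pelleted at 300 g and washed. Stained with Hoechst 33258, then examined under an inverted fluorescence microscope (10×, UV excitation) for nuclear condensation, blebbing and apoptotic bodies.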

HL-60 [22] = assay: Cell cycle arrest in human HL60 cells assessed as accumulation of G0/G1 phase cells at 10 uM after 24 hrs by PI staining-based flow cytometric analysis (reference value: 48%); format: functional
Caco-2 [23] = assay: Cytotoxicity against human Caco2 cells after 48 hrs by MTT assay; format: functional, cell-based; settings: Caco-2, 48 h; procedure, shortened: as §2
MDA-MB-435 [24] = assay: Growth inhibition of human MDA-MB-435 cells at 30 uM after 48 hrs by MTT assay; format: functional, cell-based; procedure, shortened: as §1
ASPC1 [25] = assay: Growth inhibition of human AsPC1 cells at 30 uM after 48 hrs by MTT assay; format: functional, cell-based; procedure, shortened: as §1
HL-60 [26] = assay: Cell cycle arrest in human HL60 cells assessed as S phase cells at 5 uM after 24 hrs by PI staining-based flow cytometric analysis (reference value: 49%); format: functional
HL-60 [27] = assay: Cell cycle arrest in human HL60 cells assessed as decrease in G2/M phase cells after 24 hrs by PI staining-based flow cytometric analysis; format: functional
MCF7 [28] = assay: Growth inhibition of human MCF7 cells at 50 uM after 48 hrs by MTT assay; format: functional; settings: MCF7, 48 h, read-out: GI; procedure, shortened: as §1
HL-60 [29] = assay: Cell cycle arrest in human HL60 cells assessed as S phase cells at 10 uM after 24 hrs by PI staining-based flow cytometric analysis (reference value: 49%); format: functional
PC-3 [30] = assay: Growth inhibition of human PC3 cells at 30 uM after 48 hrs by MTT assay; format: functional, cell-based; procedure, shortened: as §1
HL-60 [31] = assay: Induction of apoptosis in human HL60 cells assessed as apoptotic bodies at 20 uM after 24 hrs by Hoechst 33258 staining; format: functional, cell-based; procedure, shortened: as §3
HL-60 [32] = assay: Induction of apoptosis in human HL60 cells at 15 uM after 24 hrs by PI-staining based flow cytometric analysis (reference value: 0.7 %); format: functional
HL-60 [33] = assay: Induction of apoptosis in human HL60 cells assessed as nuclear blebbing after 24 hrs by Hoechst 33258 staining; format: functional, cell-based; procedure, shortened: as §3
HL-60 [34] = assay: Cell cycle arrest in human HL60 cells assessed as accumulation of G0/G1 phase cells at 15 uM after 24 hrs by PI staining-based flow cytometric analysis (reference value: 48%); format: functional

| Compound | Activity (HL-60 [1]) [%] | Activity (HL-60 [2]) [%] | inhibition of growth at 50 µM (MIA PaCa-2 [3]) [%] | Activity (HL-60 [4]) [%] | growth inhibition (GI) (MCF7 [5]) | Activity (HL-60 [6]) | growth inhibition (GI) (Caco-2 [7]) | inhibition of growth at 50 µM (MDA-MB-435 [8]) [%] | inhibition of growth at 50 µM (PC-3 [9]) [%] | Activity (HL-60 [10]) [%] | Activity (HL-60 [11]) [%] | Activity (HL-60 [12]) [%] | Activity (HL-60 [13]) [%] | IC50 (HL-60 [14]) [µM] | Activity (HL-60 [15]) [%] | inhibition of growth at 50 µM (ASPC1 [16]) [%] | Activity (HL-60 [17]) | growth inhibition (GI) (HL-60 [18]) | IC50 (HL-60 [19]) [µM] | growth inhibition (GI) (MIA PaCa-2 [20]) | other results |
| --- | --- | --- | --- | --- | --- | --- | --- | --- | --- | --- | --- | --- | --- | --- | --- | --- | --- | --- | --- | --- | --- |
| CC1(C)CCc2cc(C(=O)/C=C/c3cccc([N+](=O)[O-])c3)c3c(c2O1)CCC(C)(C)O3 | 44 | 3 | 80 | 4 | Active | Active | Active | 88 | 72 | 25 | 58 | 11 | 4 | 25 | 13 | 48 | Dose-dependent effect | Active | 11 | Active | Activity (HL-60 [21]): Dose-dependent effect; Activity (HL-60 [22]): 54%; IC50 (Caco-2 [23]): 16 µM; growth inhibition (GI) (MDA-MB-435 [24]): Active; growth inhibition (GI) (ASPC1 [25]): Active; Activity (HL-60 [26]): 48%; Activity (HL-60 [27]): Dose-dependent effect; inhibition of growth at 50 µM (MCF7 [28]): 89%; Activity (HL-60 [29]): 42%; growth inhibition (GI) (PC-3 [30]): Active; Activity (HL-60 [31]): Active; Activity (HL-60 [32]): 30%; Activity (HL-60 [33]): Dose-dependent effect; Activity (HL-60 [34]): 71% |
| CC1(C)CCc2cc(C(=O)/C=C/c3ccc([N+](=O)[O-])cc3)c3c(c2O1)CCC(C)(C)O3 | 52 | 4 | 74 | 4 | Active | Active | Active | 78 | 61 | 43 | 32 | 37 | 4 | 23 | 14 | 27 | Dose-dependent effect | Active | 15 | Active | Activity (HL-60 [21]): Dose-dependent effect; Activity (HL-60 [22]): 52%; IC50 (Caco-2 [23]): 28 µM; growth inhibition (GI) (MDA-MB-435 [24]): Active; growth inhibition (GI) (ASPC1 [25]): Active; Activity (HL-60 [26]): 47%; Activity (HL-60 [27]): Dose-dependent effect; inhibition of growth at 50 µM (MCF7 [28]): 52%; Activity (HL-60 [29]): 44%; growth inhibition (GI) (PC-3 [30]): Active; Activity (HL-60 [31]): Active; Activity (HL-60 [32]): 14%; Activity (HL-60 [33]): Dose-dependent effect; Activity (HL-60 [34]): 53% |
